From ChEMBL document CHEMBL4422663, “Suppression of Tumor Growth and Metastases by Targeted Intervention in Urokinase Activity with Cyclic Peptides” (J Med Chem, 2019)
The source made the active and inactive calls. No cut-off for these calls is given here. Positions of bridges follow the written chain, without caps; N, C: chain ends. Residues, ends and D or L forms follow the SMILES beside them.

What was measured:
[1] = molecular target: T1, Urokinase-type plasminogen activator (Mus musculus, UniProt P06869); test: Inhibition of mouse uPA preincubated for 15 mins followed by chromogenic substrate addition
Plasma kallikrein = Plasma kallikrein (Mus musculus, UniProt P26262); test: Inhibition of mouse plasma kallikrein preincubated for 15 mins followed by chromogenic substrate addition
[2] = molecular target: Tissue-type plasminogen activator (Homo sapiens, UniProt P00750); test: Inhibition of human tissue-type plasminogen activator preincubated for 15 mins followed by chromogenic substrate addition
[3] = molecular target: Tissue-type plasminogen activator (Mus musculus, UniProt P11214); test: Inhibition of mouse tissue-type plasminogen activator preincubated for 15 mins followed by chromogenic substrate addition
Plasminogen = Plasminogen (Homo sapiens, UniProt P00747); test: Inhibition of human plasmin preincubated for 15 mins followed by chromogenic substrate addition
Prothrombin [4] = molecular target: Prothrombin (Homo sapiens, UniProt P00734); test: Inhibition of human thrombin preincubated for 15 mins followed by chromogenic substrate addition
Prothrombin [5] = molecular target: Prothrombin (Mus musculus, UniProt P19221); test: Inhibition of mouse thrombin preincubated for 15 mins followed by chromogenic substrate addition
[6] = Inhibition of mouse trypsin preincubated for 15 mins followed by chromogenic substrate addition
Coagulation factor XI = Coagulation factor XI (Homo sapiens, UniProt P03951); test: Inhibition of human factor 11a preincubated for 15 mins followed by chromogenic substrate addition
[7] = molecular target: T1, Urokinase-type plasminogen activator; test: Binding affinity to mouse uPA by SPR assay
[8] = molecular target: T1, Urokinase-type plasminogen activator; test: Binding affinity to mouse uPA expressed in HEK2936E cells by ITC assay
[9] = molecular target: Urokinase-type plasminogen activator (Mus musculus) (UniProt P06869); test: Inhibition of the intrinsic peri-cellular uPA in mouse CT26 cells assessed as reduction in cell migration at 30 to 100 uM measured every hour by wound healing assay relative to control; assay type: cell-based
[10] = molecular target: T1, Urokinase-type plasminogen activator; test: Inhibition of uPA in presence of 75% mouse […] measured immediately
In short: (§1)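 Peptide was preincubated in 75% murine plasma for 0–24 h (sampled at 0, 2, 8 and 24 h). Residual uPA-inhibitory activity was then measured and expressed as IC50.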

[11] = molecular target: T1, Urokinase-type plasminogen activator; test: Inhibition of uPA in presence of 75% mouse […] measured at 2 hrs; in short: as §1
[12] = molecular target: T1, Urokinase-type plasminogen activator; test: Inhibition of uPA in presence of 75% mouse […] measured at 8 hrs; in short: as §1
[13] = molecular target: T1, Urokinase-type plasminogen activator; test: Inhibition of uPA in presence of 75% mouse […] measured at 24 hrs; in short: as §1
[14] = Stability in 75% mouse plasma assessed as protease-mediated compound degradation measured within 8 hrs; assay type: ADME, cell-free; in short: as §1
CT26 [15] = test: Anti-tumor activity against […] mouse CT26 cells allografted in Balb/c mouse assessed as tumor growth inhibition at 1.13 mg/kg, ip administered daily for 15 days and measured on day 16 […]; assay type: functional; settings: read-out: TGI
In short: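 CT-26 cells implanted subcutaneously in right flank of Balb/c mice; once tumors reached about 150~200 mm3, daily intraperitoneal dosing with peptide or saline for 15 days. Mice sacrificed on Day 16; tumors resected and weighed; tumor growth reduction relative to saline group.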

CT26 [16] = test: Antimetastatic activity against GFP-fused mouse CT26 cells allografted in Balb/c mouse assessed as reduction genomic DNA of metastatic cells at 1.13 mg/kg, ip administered daily for 15 days by qPCR analysis; assay type: functional, organism-based
In short: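 Lung-metastasis model: male Balb/c (~20 g, 6/group) given 10^6 GFP-CT-26 cells iv, then daily ip dosing from Day 1 to 15, killed on Day 16. Total DNA (200 ng) from homogenized lungs went to SYBR Green qPCR (287 bp amplicon, 45 cycles). The standard curve used CT-26 genomic DNA spiked into normal lung DNA at 0.135–100%.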

CT26 [17] = test: Antimetastatic activity against GFP-fused mouse CT26 cells allografted in Balb/c mouse assessed as reduction in hyperplastic weights at 1.13 mg/kg, ip administered daily for 15 days by fluorescence-based assay; assay type: functional, organism-based
In short: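 GFP-CT-26 cells (10^6) iv into male Balb/c, daily ip treatment Days 1–15, lungs resected and weighed at sacrifice on Day 16. Hyperplastic weight is lung weight minus the mean weight of lungs from non-implanted normal mice.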

CT26 [18] = test: Antimetastatic activity against mouse CT26 cells allografted in Balb/c mouse at 11.3 mg/kg, ip administered daily for 15 days by hematoxylin and eosin staining -based assay; assay type: functional, organism-based
In short: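 Lungs from male Balb/c given 10^6 GFP-CT-26 cells iv, with daily ip dosing on Days 1–15, were harvested on Day 16. Formalin-fixed, paraffin-embedded sections were stained with H&E for histology, with non-implanted lungs as comparison.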

[19] = Toxicity in Balb/c mouse allografted with mouse CT26 cells assessed as effect on body weight at 1.13 to 11.3 mg/kg, ip administered daily for 15 days; assay type: organism-based; settings: in vivo, 360 h
[20] = Stability in 75% mouse plasma assessed as protease-mediated compound degradation measured 24 hrs post dose; assay type: ADME, cell-free; in short: as §1
[21] = Drug level in blood of GFP-fused mouse CT26 cells allografted in Balb/c mouse at 11.3 mg/kg, ip administered daily for 15 days; assay type: ADME, organism-based; settings: read-out: Drug uptake
[22] = molecular target: Urokinase-type plasminogen activator (Mus musculus) (UniProt P06869); test: Inhibition of the intrinsic peri-cellular uPA in mouse CT26 cells assessed as reduction in cell invasion at 33 to 100 uM by Transwell invasion assay relative to control

T1 sequence (P06869 21-178 limits assumed): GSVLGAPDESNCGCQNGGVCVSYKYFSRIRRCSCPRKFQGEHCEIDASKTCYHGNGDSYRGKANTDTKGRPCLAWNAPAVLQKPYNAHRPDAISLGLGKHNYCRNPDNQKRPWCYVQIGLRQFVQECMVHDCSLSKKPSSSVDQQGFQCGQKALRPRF
T1 sequence (P06869 180-433 limits assumed): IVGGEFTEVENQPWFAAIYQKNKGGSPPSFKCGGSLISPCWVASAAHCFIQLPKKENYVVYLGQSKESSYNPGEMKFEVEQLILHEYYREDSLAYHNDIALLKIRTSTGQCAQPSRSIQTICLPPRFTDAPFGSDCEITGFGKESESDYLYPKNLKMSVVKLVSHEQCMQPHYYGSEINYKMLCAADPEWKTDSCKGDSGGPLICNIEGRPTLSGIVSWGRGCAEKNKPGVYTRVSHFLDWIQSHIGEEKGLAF
Sequence of Urokinase-type plasminogen activator (Mus musculus) (P06869 21-178 limits assumed): as the sequence (P06869 21-178 limits assumed) above
Sequence of Urokinase-type plasminogen activator (Mus musculus) (P06869 180-433 limits assumed): as the sequence (P06869 180-433 limits assumed) above
Sequence of Tissue-type plasminogen activator (Homo sapiens, UniProt P00750) (P00750 whole entry): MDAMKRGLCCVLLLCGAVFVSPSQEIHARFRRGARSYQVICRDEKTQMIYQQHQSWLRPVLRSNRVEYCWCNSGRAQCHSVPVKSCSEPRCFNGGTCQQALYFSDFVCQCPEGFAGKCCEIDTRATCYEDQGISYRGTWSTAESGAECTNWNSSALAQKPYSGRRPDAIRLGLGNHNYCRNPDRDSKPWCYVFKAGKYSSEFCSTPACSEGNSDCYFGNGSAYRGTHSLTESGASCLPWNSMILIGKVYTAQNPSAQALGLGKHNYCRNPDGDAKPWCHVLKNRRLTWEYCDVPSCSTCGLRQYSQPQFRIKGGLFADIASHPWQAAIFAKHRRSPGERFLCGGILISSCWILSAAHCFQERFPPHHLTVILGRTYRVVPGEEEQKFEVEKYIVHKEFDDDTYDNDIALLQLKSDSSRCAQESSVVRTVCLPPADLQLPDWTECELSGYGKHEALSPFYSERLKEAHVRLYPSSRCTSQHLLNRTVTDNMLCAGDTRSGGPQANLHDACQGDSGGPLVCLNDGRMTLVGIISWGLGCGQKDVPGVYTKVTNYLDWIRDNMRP
Sequence of Plasminogen (P00747 97-580 limits assumed): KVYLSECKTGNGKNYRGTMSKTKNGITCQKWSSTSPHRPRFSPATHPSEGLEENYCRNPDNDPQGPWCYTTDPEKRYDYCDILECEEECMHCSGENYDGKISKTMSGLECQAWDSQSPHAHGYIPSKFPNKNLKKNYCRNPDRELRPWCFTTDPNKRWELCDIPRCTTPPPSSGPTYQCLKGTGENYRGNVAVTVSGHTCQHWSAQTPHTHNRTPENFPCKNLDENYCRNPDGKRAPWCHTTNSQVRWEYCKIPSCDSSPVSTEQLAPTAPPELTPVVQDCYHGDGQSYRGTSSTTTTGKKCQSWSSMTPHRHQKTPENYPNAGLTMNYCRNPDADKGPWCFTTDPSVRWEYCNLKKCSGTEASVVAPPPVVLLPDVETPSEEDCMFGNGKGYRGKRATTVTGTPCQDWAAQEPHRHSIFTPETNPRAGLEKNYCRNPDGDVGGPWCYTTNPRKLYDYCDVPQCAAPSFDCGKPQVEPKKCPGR
Sequence of Plasminogen (P00747 581-810 limits assumed): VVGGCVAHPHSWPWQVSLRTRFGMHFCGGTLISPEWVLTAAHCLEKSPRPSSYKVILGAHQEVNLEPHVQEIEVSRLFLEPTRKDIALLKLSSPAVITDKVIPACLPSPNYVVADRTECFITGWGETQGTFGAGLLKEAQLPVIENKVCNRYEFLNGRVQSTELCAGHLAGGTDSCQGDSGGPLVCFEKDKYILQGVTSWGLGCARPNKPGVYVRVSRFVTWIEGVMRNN
Sequence of Tissue-type plasminogen activator (Mus musculus, UniProt P11214) (P11214 whole entry): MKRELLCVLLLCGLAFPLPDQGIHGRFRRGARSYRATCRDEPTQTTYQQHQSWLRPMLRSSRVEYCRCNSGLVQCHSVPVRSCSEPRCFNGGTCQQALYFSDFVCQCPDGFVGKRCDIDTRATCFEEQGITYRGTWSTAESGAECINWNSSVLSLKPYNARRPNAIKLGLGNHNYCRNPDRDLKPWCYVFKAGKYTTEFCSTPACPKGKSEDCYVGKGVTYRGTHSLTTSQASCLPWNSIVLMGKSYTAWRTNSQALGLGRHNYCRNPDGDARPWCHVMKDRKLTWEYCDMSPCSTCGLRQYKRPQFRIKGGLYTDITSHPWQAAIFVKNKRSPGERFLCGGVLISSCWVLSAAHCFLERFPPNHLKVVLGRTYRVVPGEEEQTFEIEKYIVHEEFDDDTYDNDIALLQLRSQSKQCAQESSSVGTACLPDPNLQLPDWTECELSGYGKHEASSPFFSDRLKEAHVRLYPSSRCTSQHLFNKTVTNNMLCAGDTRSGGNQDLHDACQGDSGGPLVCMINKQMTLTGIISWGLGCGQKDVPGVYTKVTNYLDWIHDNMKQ
Sequence of Coagulation factor XI (P03951 19-387 limits assumed): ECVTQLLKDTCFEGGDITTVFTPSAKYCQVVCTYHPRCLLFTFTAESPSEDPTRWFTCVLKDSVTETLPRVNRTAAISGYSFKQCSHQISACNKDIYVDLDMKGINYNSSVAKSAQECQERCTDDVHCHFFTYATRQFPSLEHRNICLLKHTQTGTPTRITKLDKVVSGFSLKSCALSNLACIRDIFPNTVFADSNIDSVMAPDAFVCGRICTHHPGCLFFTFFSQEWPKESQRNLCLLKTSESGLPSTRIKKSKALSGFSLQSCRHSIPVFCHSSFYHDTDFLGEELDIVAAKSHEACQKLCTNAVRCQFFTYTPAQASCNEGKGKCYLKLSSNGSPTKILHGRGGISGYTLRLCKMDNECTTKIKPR
Sequence of Coagulation factor XI (P03951 388-625 limits assumed): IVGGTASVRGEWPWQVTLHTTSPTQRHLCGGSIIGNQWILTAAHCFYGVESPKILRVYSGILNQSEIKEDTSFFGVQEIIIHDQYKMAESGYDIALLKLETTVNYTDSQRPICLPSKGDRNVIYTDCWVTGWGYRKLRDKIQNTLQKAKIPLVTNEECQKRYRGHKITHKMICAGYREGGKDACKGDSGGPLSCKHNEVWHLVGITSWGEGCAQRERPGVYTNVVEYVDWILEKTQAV
Sequence of Plasma kallikrein (P26262 20-390 limits assumed): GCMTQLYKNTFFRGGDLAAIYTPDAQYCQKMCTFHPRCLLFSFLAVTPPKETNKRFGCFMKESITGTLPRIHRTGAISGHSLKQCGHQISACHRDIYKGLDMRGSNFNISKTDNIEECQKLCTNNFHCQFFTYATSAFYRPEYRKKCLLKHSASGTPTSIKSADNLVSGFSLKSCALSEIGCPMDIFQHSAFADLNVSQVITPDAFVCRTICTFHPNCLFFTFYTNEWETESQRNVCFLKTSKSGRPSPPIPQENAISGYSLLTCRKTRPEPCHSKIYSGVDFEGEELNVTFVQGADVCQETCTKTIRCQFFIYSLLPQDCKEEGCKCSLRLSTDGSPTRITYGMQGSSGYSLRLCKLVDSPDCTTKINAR
Sequence of Plasma kallikrein (P26262 391-638 limits assumed): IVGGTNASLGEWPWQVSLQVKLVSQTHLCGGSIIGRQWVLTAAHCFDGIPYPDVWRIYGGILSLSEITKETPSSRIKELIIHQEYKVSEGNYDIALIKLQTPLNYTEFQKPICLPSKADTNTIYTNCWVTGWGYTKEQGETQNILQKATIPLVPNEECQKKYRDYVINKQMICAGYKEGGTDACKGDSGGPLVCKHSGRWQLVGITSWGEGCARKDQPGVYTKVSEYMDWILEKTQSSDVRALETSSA

`CC[C@H](C)[C@@H]1NC(=O)[C@H](Cc2ccc(O)cc2)NC(=O)[C@H](CCCNC(=N)N)NC(=O)[C@H](CO)NC(=O)[C@H](Cc2ccc(O)cc2)NC(=O)[C@H](C)NC(=O)[C@@H]2CCCN2C(=O)[C@@H](N)CSSC[C@@H](C(=O)O)NC(=O)CNC1=O` (H-CPAYSRYIGC-OH; disulfide 1-10) gave a Ki [1] of 6.8 nM, a Ki (Plasma kallikrein) of over 25000 nM and a Ki [2] of over 25000 nM. It also gave a Ki [3] of over 25000 nM, a Ki (Plasminogen) of over 25000 nM and a Ki (Prothrombin [4]) of over 25000 nM. For the same compound, the Ki (Prothrombin [5]) was over 25000 nM, the Ki [6] was 2100 nM and the Ki (Coagulation factor XI) was over 25000 nM. The Kd [7] was 2.4 nM, the Kd [8] was 10.6 nM and the inhibition [9] was 30%. It also gave an IC50 [10] of 10.1 nM, an IC50 [11] of 11.9 nM and an IC50 [12] of 11.3 nM. The IC50 [13] was 70.7 nM, the Stability [14] was “Stable” and the inhibition in vivo at 1.13 mg/kg (CT26 [15]) was 36.1%. For the same compound, the Activity (CT26 [16]) was “inactive”, the Activity (CT26 [17]) was “inactive” and the Activity (CT26 [18]) was “Active”. For the same compound, the Activity [19] was “Non-Toxic”, the Stability [20] was “Unstable” and the concentration at 360 h [21] was 100 µM. The inhibition [22] was 70 to 80%.
